According to ChEMBL document CHEMBL1833790, “N-(2-{3-[3,5-bis(trifluoromethyl)phenyl]ureido}ethyl)-glycyrrhetinamide (6b): a novel anticancer glycyrrhetinic acid derivative that targets the proteasome and displays anti-kinase activity” (J Med Chem, 2011):
Active and inactive are the calls of the source. No cut-off for these calls is given here. Peptide text beside a SMILES is read from it. * marks the point of attachment. Cbz = O=C(OCc1ccccc1)*

Columns and labels:
[1] = Chemical stability of the compound in MEM cell culture medium after 7 days by HPLC analysis; format: physicochemical; details: read-out: Stability
How it was run: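 Compound incubated in MEM culture medium at 37 °C for 7 days, then analysed by HPLC on RX-C8 (5 μm) column with MeOH–water 90:10 (0.1% TFA), diode-array detection. Expressed as % of incubated compound recovered.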

A549 = test: Growth inhibition in apoptosis-resistant human A549 after 3 days by MTT assay; format: functional; details: A549, 72 h
How it was run: (§1)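 Cells grown in RPMI with 10% heat-inactivated FCS, 4 mM glutamine, gentamicin and penicillin–streptomycin. Drug exposure 3 days, growth read by MTT colorimetric assay. Nine concentrations from 0.01 to 100 μM in semilog steps, six replicates each; IC50 derived per cell line.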

SK-MEL-28 = test: Growth inhibition in apoptosis-resistant human SK-MEL-28 after 3 days by MTT assay; format: functional; details: SK-MEL-28, 72 h; how it was run: as §1
T98G = test: Growth inhibition in apoptosis-resistant human T98G after 3 days by MTT assay; format: functional; details: 72 h; how it was run: as §1
[2] = Growth inhibition in apoptosis-resistant human U373 after 3 days by MTT assay; format: functional, U-373MG ATCC; details: U373 MG, 72 h; how it was run: as §1
Hs 683 = test: Growth inhibition in apoptosis-sensitive human Hs683 after 3 days by MTT assay; format: functional; details: Hs 683, 72 h; how it was run: as §1
PC-3 = test: Growth inhibition in apoptosis-sensitive human PC3 after 3 days by MTT assay; format: functional; details: PC-3, 72 h; how it was run: as §1
MCF7 = test: Growth inhibition in apoptosis-sensitive human MCF7 after 3 days by MTT assay; format: functional; details: MCF7, 72 h; how it was run: as §1
B16-F10 = test: Growth inhibition in mouse B16F10 after 3 days by MTT assay; format: functional; details: B16-F10, 72 h; how it was run: as §1
U-373MG ATCC [3] = test: Inhibition of chymotrypsin-like activity of 20S proteasome in human U373 at 7 uM after 2 days by bioluminescence assay; format: cell-based
How it was run: (§2)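 U373 GBM cells seeded at 5000 cells/mL and grown 48 h, then treated for two days. Cells washed in PBS and permeabilised with 0.025% digitonin. Proteasome-Glo reagent added with Suc-LLVY-Glo (chymotrypsin-like), Z-LRR-Glo (trypsin-like) or Z-nLPnLD-Glo (caspase-like) substrate. Luminescence read after 10 min in the dark and normalised to a parallel MTT viability assay; triplicates. MG-132 at 0.5 μM used as reference.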

U-373MG ATCC [4] = test: Inhibition of trypsin-like activity of 20S proteasome in human U373 cells at 7 uM after 2 days by bioluminescence assay; format: cell-based; how it was run: as §2
U-373MG ATCC [5] = test: Inhibition of caspase-like activity of 20S proteasome in human U373 cells at 7 uM after 2 days by bioluminescence assay; format: cell-based; how it was run: as §2
U-373MG ATCC [6] = test: Inhibition of chymotrypsin-like activity of 20S proteasome in human U373 cells at 60 uM after 2 days by bioluminescence assay; format: cell-based; how it was run: as §2
U-373MG ATCC [7] = test: Inhibition of trypsin-like activity of 20S proteasome in human U373 cells at 60 uM after 2 days by bioluminescence assay; format: cell-based; how it was run: as §2
U-373MG ATCC [8] = test: Inhibition of caspase-like activity of 20S proteasome in human U373 cells at 60 uM after 2 days by bioluminescence assay; format: cell-based; how it was run: as §2
U-373MG ATCC [9] = test: Inhibition of chymotrypsin-like activity of 20S proteasome in human U373 cells at 0.5 uM after 2 days by bioluminescence assay; format: cell-based; how it was run: as §2
U-373MG ATCC [10] = test: Inhibition of trypsin-like activity of 20S proteasome in human U373 cells at 0.5 uM after 2 days by bioluminescence assay; format: cell-based; how it was run: as §2
U-373MG ATCC [11] = test: Inhibition of caspase-like activity of 20S proteasome in human U373 cells at 0.5 uM after 2 days by bioluminescence assay; format: cell-based; how it was run: as §2

SMILES	remaining at 168 h [1]	GI50 (A549)	GI50 (SK-MEL-28)	GI50 (T98G)	GI50 [2]	GI50 (Hs 683)	GI50 (PC-3)	GI50 (MCF7)	GI50 (B16-F10)	inhibition (U-373MG ATCC [3])	inhibition (U-373MG ATCC [4])	inhibition (U-373MG ATCC [5])	inhibition (U-373MG ATCC [6])	inhibition (U-373MG ATCC [7])	inhibition (U-373MG ATCC [8])	inhibition (U-373MG ATCC [9])	inhibition (U-373MG ATCC [10])	inhibition (U-373MG ATCC [11])
CC1(C)[C@@H](O)CC[C@]2(C)[C@H]3C(=O)C=C4[C@@H]5C[C@@](C)(C(=O)NCCNC(=O)c6ccc(F)cc6)CC[C@]5(C)CC[C@@]4(C)[C@]3(C)CC[C@@H]12	98%	28 µM	37 µM	35 µM	29 µM	31 µM	30 µM	25 µM	28 µM	–	–	–	–	–	–	–	–	–
CCOC(=O)CCNC(=O)NCCNC(=O)[C@@]1(C)CC[C@]2(C)CC[C@]3(C)C(=CC(=O)[C@@H]4[C@@]5(C)CC[C@H](O)C(C)(C)[C@@H]5CC[C@]43C)[C@@H]2C1	99%	29 µM	65 µM	71 µM	42 µM	42 µM	46 µM	42 µM	41 µM	–	–	–	–	–	–	–	–	–
CSc1ccc(C(=O)NCCNC(=O)[C@@]2(C)CC[C@]3(C)CC[C@]4(C)C(=CC(=O)[C@@H]5[C@@]6(C)CC[C@H](O)C(C)(C)[C@@H]6CC[C@]54C)[C@@H]3C2)cc1	99%	37 µM	38 µM	54 µM	37 µM	36 µM	47 µM	30 µM	31 µM	–	–	–	–	–	–	–	–	–
CC1(C)[C@@H](O)CC[C@]2(C)[C@H]3C(=O)C=C4[C@@H]5C[C@@](C)(C(=O)NCCc6ccc(F)cc6)CC[C@]5(C)CC[C@@]4(C)[C@]3(C)CC[C@@H]12	95%	33 µM	82 µM	46 µM	42 µM	56 µM	33 µM	31 µM	32 µM	–	–	–	–	–	–	–	–	–
CC(C)C[C@@H](C=O)NC(=O)[C@H](CC(C)C)NC(=O)[C@H](CC(C)C)NC(=O)OCc1ccccc1 (Cbz-Leu-Leu-Leu-aldehyde)	–	–	–	–	–	–	–	–	–	Active	Active	Active	Active	Active	Active	Active	Active	Active
CC1(C)[C@@H](O)CC[C@]2(C)[C@H]3C(=O)C=C4[C@@H]5C[C@@](C)(C(=O)NCCNC(=O)c6ccc(C(F)(F)F)cc6)CC[C@]5(C)CC[C@@]4(C)[C@]3(C)CC[C@@H]12	95%	47 µM	49 µM	62 µM	55 µM	38 µM	53 µM	28 µM	36 µM	–	–	–	–	–	–	–	–	–
CC1(C)[C@@H](O)CC[C@]2(C)[C@H]3C(=O)C=C4[C@@H]5C[C@@](C)(C(=O)NCCNC(=O)Nc6ccccc6)CC[C@]5(C)CC[C@@]4(C)[C@]3(C)CC[C@@H]12	96%	29 µM	49 µM	30 µM	30 µM	28 µM	32 µM	28 µM	31 µM	–	–	–	–	–	–	–	–	–
